Laboratory results published in ChEMBL document CHEMBL1143614, “Structure-activity relationships of the unique and potent agouti-related protein (AGRP)-melanocortin chimeric Tyr-c[beta-Asp-His-DPhe-Arg-Trp-Asn-Ala-Phe-Dpr]-Tyr-NH2 peptide template” (J Med Chem, 2005).
Each block holds one molecule with its values, some of them ahead of it. Where a SMILES comes first, the peptide text is derived from it. Bridges are numbered along the chain shown (N, C = ends).

Key:
[1] = molecular target: Melanocortin receptor 3 (Mus musculus) (UniProt P33033); experiment: Relative percent of stimulatory activity for mouse Melanocortin-3 receptor at 100 uM
Melanocortin receptor 3 (Mus musculus), sequence (P33033 whole entry): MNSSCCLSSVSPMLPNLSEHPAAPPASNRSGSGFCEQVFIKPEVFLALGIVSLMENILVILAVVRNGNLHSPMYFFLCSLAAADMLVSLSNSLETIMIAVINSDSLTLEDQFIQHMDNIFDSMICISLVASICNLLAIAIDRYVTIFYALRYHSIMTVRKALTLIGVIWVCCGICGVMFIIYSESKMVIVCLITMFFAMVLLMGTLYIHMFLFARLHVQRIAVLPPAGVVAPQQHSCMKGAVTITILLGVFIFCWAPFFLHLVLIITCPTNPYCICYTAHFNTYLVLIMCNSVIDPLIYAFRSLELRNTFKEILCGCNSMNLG
In short: (§1)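 HEK-293 cells stably expressing mouse melanocortin receptors (G418-selected) were transiently transfected with a CRE/β-galactosidase reporter. 48 h after transfection, cells were stimulated for 6 h with peptide (10^-4 to 10^-12 M) or forskolin (10^-4 M) in DMEM with 0.1 mg/mL BSA and 0.1 mM IBMX. Lysates were incubated with ONPG at 37° and read at OD405. Signals were normalized to relative protein (OD595) and to forskolin response. EC50 came from nonlinear least-squares fits of duplicate experiments in quadruplet or more.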

[2] = molecular target: Melanocortin receptor 3 (Mus musculus) (UniProt P33033); experiment: Partial agonist activity towards mouse Melanocortin-3 receptor; type: functional; in short: as §1
[3] = molecular target: Melanocortin receptor 4 (Mus musculus) (UniProt P56450); experiment: Partial agonist activity towards mouse Melanocortin-4 receptor; type: functional; in short: as §1
Melanocortin receptor 4 (Mus musculus), sequence (P56450 whole entry): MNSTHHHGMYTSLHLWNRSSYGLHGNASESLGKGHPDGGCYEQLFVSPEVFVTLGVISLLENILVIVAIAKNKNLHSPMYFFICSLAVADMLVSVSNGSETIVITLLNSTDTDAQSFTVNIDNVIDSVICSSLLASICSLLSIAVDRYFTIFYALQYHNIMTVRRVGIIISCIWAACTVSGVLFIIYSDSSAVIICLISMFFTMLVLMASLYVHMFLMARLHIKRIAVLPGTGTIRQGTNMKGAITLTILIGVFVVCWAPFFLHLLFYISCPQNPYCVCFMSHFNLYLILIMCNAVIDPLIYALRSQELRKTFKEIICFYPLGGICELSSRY

[4] = molecular target: Melanocortin receptor 3 (Mus musculus) (UniProt P33033); experiment: Antagonist activity for mouse Melanocortin-3 receptor; type: functional
[5] = molecular target: Melanocortin receptor 3 (Mus musculus) (UniProt P33033); experiment: Agonist activity for mouse Melanocortin-3 receptor; type: functional; in short: as §1
Melanocortin receptor 4 = Melanocortin receptor 4 (Mus musculus, UniProt P56450); experiment: Effective concentration for mouse Melanocortin-4 receptor
Melanocortin receptor 4, sequence (P56450 whole entry): as above
In short: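 HEK-293 cells stably expressing the mouse receptor (G418 selection), transiently transfected with a CRE/β-galactosidase reporter. Forskolin (10^-4 M) served as the control. After lysis, ONPG was added at 37° and OD405 was read. Signals were normalized to protein content and forskolin; EC50 came from a nonlinear least-squares fit, duplicate or more independent experiments in quadruplicate.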

Melanocortin receptor 5 = Melanocortin receptor 5 (Mus musculus, UniProt P41149); experiment: Effective concentration for mouse Melanocortin-5 receptor
Melanocortin receptor 5, sequence (P41149 whole entry): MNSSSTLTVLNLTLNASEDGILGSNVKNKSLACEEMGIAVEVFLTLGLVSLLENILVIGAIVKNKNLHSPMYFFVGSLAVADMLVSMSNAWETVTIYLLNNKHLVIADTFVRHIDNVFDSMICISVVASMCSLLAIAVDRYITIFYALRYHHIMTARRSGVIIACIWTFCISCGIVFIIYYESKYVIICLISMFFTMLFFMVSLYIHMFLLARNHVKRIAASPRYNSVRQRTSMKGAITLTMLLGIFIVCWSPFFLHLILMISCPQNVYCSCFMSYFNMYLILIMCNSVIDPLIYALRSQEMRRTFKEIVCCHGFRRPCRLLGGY

[6] = molecular target: Melanocyte-stimulating hormone receptor (Mus musculus, UniProt Q01727); experiment: Effective concentration for mouse Melanocortin-1 receptor
Melanocyte-stimulating hormone receptor, sequence (Q01727 whole entry): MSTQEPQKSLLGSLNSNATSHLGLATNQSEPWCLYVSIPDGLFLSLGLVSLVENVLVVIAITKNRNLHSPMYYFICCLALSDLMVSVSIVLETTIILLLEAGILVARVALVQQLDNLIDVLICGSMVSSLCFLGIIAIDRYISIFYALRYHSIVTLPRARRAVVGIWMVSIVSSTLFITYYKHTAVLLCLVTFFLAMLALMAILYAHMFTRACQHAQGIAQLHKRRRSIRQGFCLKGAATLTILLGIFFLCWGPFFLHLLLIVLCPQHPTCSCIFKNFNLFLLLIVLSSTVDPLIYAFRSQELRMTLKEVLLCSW

[7] = molecular target: Melanocortin receptor 4 (Mus musculus) (UniProt P56450)
[8] = molecular target: Melanocortin receptor 4 (Mus musculus) (UniProt P56450); experiment: Partial agonist concentration for mouse Melanocortin-4 receptor; type: functional

SMILES: C[C@@H]1NC(=O)[C@H](CC(N)=O)NC(=O)[C@H](Cc2c[nH]c3ccccc23)NC(=O)[C@H](CCCN=C(N)N)NC(=O)[C@@H](Cc2ccccc2)NC(=O)C2(CCc3ccccc3C2)NC(=O)[C@@H](NC(=O)[C@@H](N)Cc2ccc(O)cc2)CC(=O)N([C@@H](Cc2ccc(O)cc2)C(N)=O)[C@@](C)(C(=O)O)NC(=O)[C@H](Cc2ccccc2)NC1=O (mixture of isomers)
pA2 [5]: 6.4 | SA [1]: 40%

SMILES: C[C@@H]1NC(=O)[C@H](CC(N)=O)NC(=O)[C@@H]2CCCN2C(=O)[C@H](CCCNC(=N)N)NC(=O)[C@@H](Cc2ccccc2)NC(=O)[C@H](Cc2c[nH]cn2)NC(=O)[C@@H](NC(=O)[C@@H](N)Cc2ccc(O)cc2)CC(=O)NC[C@@H](C(=O)N[C@@H](Cc2ccc(O)cc2)C(N)=O)NC(=O)[C@H](Cc2ccccc2)NC1=O
EC50 (Melanocortin receptor 4): 7.2 µM | EC50 (Melanocortin receptor 5): 0.7 µM | EC50 [6]: 1 µM

SMILES: C[C@@H]1NC(=O)[C@H](CC(N)=O)NC(=O)[C@H](Cc2c[nH]c3ccccc23)NC(=O)[C@H](CCCCN)NC(=O)[C@@H](Cc2ccccc2)NC(=O)[C@H](Cc2c[nH]cn2)NC(=O)[C@@H](NC(=O)[C@@H](N)Cc2ccc(O)cc2)CC(=O)NC[C@@H](C(=O)N[C@@H](Cc2ccc(O)cc2)C(N)=O)NC(=O)[C@H](Cc2ccccc2)NC1=O
EC50 (Melanocortin receptor 4): 8.6 µM | EC50 (Melanocortin receptor 5): 0.8 µM | EC50 [6]: 0.68 µM

SMILES: C[C@@H]1NC(=O)[C@H](CC(N)=O)NC(=O)[C@H](C)NC(=O)[C@H](CCCNC(=N)N)NC(=O)[C@@H](Cc2ccccc2)NC(=O)[C@H](Cc2c[nH]cn2)NC(=O)[C@@H](NC(=O)[C@@H](N)Cc2ccc(O)cc2)CC(=O)NC[C@@H](C(=O)N[C@@H](Cc2ccc(O)cc2)C(N)=O)NC(=O)[C@H](Cc2ccccc2)NC1=O
EC50 (Melanocortin receptor 4): 0.71 µM | EC50 (Melanocortin receptor 5): 0.0501 µM | EC50 [6]: 0.35 µM

SMILES: C[C@@H]1NC(=O)[C@H](CC(N)=O)NC(=O)[C@H](Cc2ccccc2)NC(=O)[C@H](Cc2ccccc2)NC(=O)[C@H](CCCN=C(N)N)NC(=O)[C@@H](NC(=O)[C@@H](N)Cc2ccc(O)cc2)CSSC[C@@H](C(=O)N[C@@H](Cc2ccc(O)cc2)C(N)=O)NC(=O)[C@H](Cc2ccccc2)NC1=O (H-YCRFFNAFCY-NH2; disulfide 2-9)
pA2 [7]: 6.8

More lines, now with the values ahead:

SA [1]: 60%
SMILES: C[C@@H]1NC(=O)[C@H](CC(N)=O)NC(=O)[C@H](Cc2c[nH]c3ccccc23)NC(=O)[C@H](CCCN=C(N)N)NC(=O)[C@H](C)NC(=O)[C@H](Cc2c[nH]cn2)NC(=O)[C@@H](NC(=O)[C@@H](N)Cc2ccc(O)cc2)CC(=O)N([C@@H](Cc2ccc(O)cc2)C(N)=O)[C@@](C)(C(=O)O)NC(=O)[C@H](Cc2ccccc2)NC1=O

pA2 [2]: 7.2
SMILES: C[C@@H]1NC(=O)[C@H](CC(N)=O)NC(=O)[C@H](Cc2c[nH]c3ccccc23)NC(=O)[C@H](CCCN=C(N)N)NC(=O)[C@@H](Cc2ccccc2)NC(=O)[C@H](Cc2ccccc2)NC(=O)[C@@H](NC(=O)[C@@H](N)Cc2ccc(O)cc2)CC(=O)N([C@@H](Cc2ccc(O)cc2)C(N)=O)[C@@](C)(C(=O)O)NC(=O)[C@H](Cc2ccccc2)NC1=O

pA2 [3]: 9.4 | pA2 [4]: 8.8
SMILES: C[C@@H]1NC(=O)[C@H](CC(N)=O)NC(=O)[C@H](Cc2c[nH]c3ccccc23)NC(=O)[C@H](CCCN=C(N)N)NC(=O)[C@@H](Cc2ccc(I)cc2)NC(=O)[C@H](Cc2c[nH]cn2)NC(=O)[C@@H](NC(=O)[C@@H](N)Cc2ccc(O)cc2)CC(=O)N([C@@H](Cc2ccc(O)cc2)C(N)=O)[C@@](C)(C(=O)O)NC(=O)C(Cc2ccccc2)NC1=O (stereo in doubt)

pA2 [2]: 7.2
SMILES: C[C@@H]1NC(=O)[C@H](CC(N)=O)NC(=O)[C@H](Cc2c[nH]c3ccccc23)NC(=O)[C@H](CCCN=C(N)N)NC(=O)[C@@H](Cc2ccccc2)NC(=O)[C@@H]2CCCN2C(=O)[C@@H](NC(=O)[C@@H](N)Cc2ccc(O)cc2)CC(=O)N([C@@H](Cc2ccc(O)cc2)C(N)=O)[C@@](C)(C(=O)O)NC(=O)[C@H](Cc2ccccc2)NC1=O

pA2 [8]: 9.1 | pA2 [4]: 8.2
SMILES: C[C@@H]1NC(=O)[C@H](CC(N)=O)NC(=O)[C@H](Cc2c[nH]c3ccccc23)NC(=O)[C@H](CCCN=C(N)N)NC(=O)[C@@H](Cc2ccc3ccccc3c2)NC(=O)[C@H](Cc2c[nH]cn2)NC(=O)[C@@H](NC(=O)[C@@H](N)Cc2ccc(O)cc2)CC(=O)N([C@@H](Cc2ccc(O)cc2)C(N)=O)[C@@](C)(C(=O)O)NC(=O)[C@H](Cc2ccccc2)NC1=O
